Source: ChEMBL document CHEMBL1146639, “Synthesis and evaluation of nonpeptide substituted spirobenzazepines as potent vasopressin antagonists” (Bioorg Med Chem Lett, 2004)
Converted amounts (≈) assume the structure as drawn.

Legend:
[1] = biological target: T1, Vasopressin V1a receptor (Homo sapiens, UniProt P37288); assay: Evaluated for intracellular calcium mobilization in HEK293 cells transfected to express human vasopressin V1a receptor; format: functional, cell-based
Method in brief: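 Functional V1a assay: intracellular calcium mobilization measured in HEK-293 cells transfected to express human V1a receptor; IC50 in nM.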

[2] = biological target: T2, Vasopressin V2 receptor (Homo sapiens, UniProt P30518); assay: Evaluated for accumulation of cAMP in transfected HEK293 cells expressing human vasopressin V2 receptor; format: functional, cell-based
T2 sequence (P30518 whole entry): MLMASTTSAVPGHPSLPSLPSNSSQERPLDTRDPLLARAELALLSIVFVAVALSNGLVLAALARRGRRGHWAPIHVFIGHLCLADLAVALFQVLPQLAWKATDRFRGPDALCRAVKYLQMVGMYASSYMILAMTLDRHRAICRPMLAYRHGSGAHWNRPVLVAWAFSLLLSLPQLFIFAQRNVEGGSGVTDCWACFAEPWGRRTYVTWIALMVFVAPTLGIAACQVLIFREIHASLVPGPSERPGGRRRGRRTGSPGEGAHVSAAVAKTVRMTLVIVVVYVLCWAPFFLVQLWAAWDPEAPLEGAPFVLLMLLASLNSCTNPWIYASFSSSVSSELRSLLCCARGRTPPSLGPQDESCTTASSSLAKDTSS
Method in brief: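 Functional V2 assay: cAMP accumulation measured in transfected HEK-293 cells expressing human V2 receptor; IC50 in nM.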

[3] = biological target: T2, Vasopressin V2 receptor; assay: Binding affinity measured by inhibition of 3[H] AVP binding to cloned human vasopressin V2 receptor
Method in brief: (§1)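 Radioligand binding: inhibition of [3H]AVP binding to cloned human V1a or V2 receptors; IC50 in nM.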

[4] = biological target: T1, Vasopressin V1a receptor; assay: Binding affinity measured by inhibition of 3[H] AVP binding to cloned human vasopressin V1a receptor; method in brief: as §1
[5] = biological target: T1, Vasopressin V1a receptor; assay: Binding affinity measured by inhibition of 3[H] AVP binding to cloned human vasopressin V1a receptor (Compound 7o)
Method in brief: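 Displacement of [3H]AVP from cloned human V1a receptor; IC50 from inhibition of radioligand binding.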

[6] = biological target: T1, Vasopressin V1a receptor; assay: Evaluated for intracellular calcium mobilization in HEK- 293 cells transfected to express human vasopressin V1a receptor (Compound 7o); format: functional, cell-based, HEK293
Method in brief: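 Antagonism measured as inhibition of intracellular calcium mobilization in HEK-293 cells transfected with human V1a receptor; IC50 reported.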

[7] = Solubility measured at pH 2; format: physicochemical; conditions: buffer
[8] = biological target: T3, Vasopressin V1a receptor (Rattus norvegicus, UniProt P30560); assay: Evaluated for binding affinity towards vasopressin receptor V1a in rat
T3 sequence (P30560 whole entry): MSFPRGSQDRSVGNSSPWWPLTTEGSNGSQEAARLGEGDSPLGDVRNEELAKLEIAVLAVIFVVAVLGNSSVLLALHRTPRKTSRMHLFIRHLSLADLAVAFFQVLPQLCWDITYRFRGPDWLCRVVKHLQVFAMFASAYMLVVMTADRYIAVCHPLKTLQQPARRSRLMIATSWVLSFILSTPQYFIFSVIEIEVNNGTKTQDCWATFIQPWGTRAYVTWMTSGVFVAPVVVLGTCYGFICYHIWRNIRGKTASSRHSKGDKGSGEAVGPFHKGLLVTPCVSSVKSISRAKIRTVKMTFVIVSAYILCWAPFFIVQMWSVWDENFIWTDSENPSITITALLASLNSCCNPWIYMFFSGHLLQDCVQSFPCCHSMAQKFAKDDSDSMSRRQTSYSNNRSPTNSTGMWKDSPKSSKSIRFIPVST
Method in brief: (§2)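 Binding IC50 measured in cells transfected with rat V1a or rat V2 receptors.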

[9] = Partition coefficient (logP); format: physicochemical; conditions: octanol/water
[10] = Half-life was evaluated in rats at an intravenous dose of 3 mg/kg; format: ADME, organism-based; set-up: dose 3 mg/kg, route intravenous; conditions: rat, in vivo
[11] = Area under the curve was evaluated at an oral dose of 30 mg/kg; format: ADME, organism-based; set-up: dose 30 mg/kg, route oral; conditions: rat, in vivo
[12] = Maximum plasma concentration was evaluated in rats at an intravenous dose of 3 mg/kg; format: ADME, organism-based; set-up: dose 3 mg/kg, route intravenous; conditions: rat
[13] = Half-life was evaluated in rats at an oral dose of 30 mg/kg; format: ADME, organism-based; set-up: dose 30 mg/kg, route oral; conditions: rat, in vivo
Method in brief: (§3)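 Rats given a single oral dose of 30 mg/kg. Cmax, Tmax, terminal half-life and absolute oral bioavailability determined.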

[14] = Half-life determined by human liver microsome stability assay at a concentration of 5 uM; format: ADME; conditions: liver microsomes
[15] = Maximum plasma concentration was evaluated in rats at an oral dose of 30 mg/kg; format: ADME, organism-based; set-up: dose 30 mg/kg, route oral; conditions: rat; method in brief: as §3
[16] = Apparent volume of distribution when 3 mg/Kg dose was administered intravenously; format: ADME, organism-based; conditions: rat, in vivo, iv, read-out: Volume distribution
Method in brief: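 Rats given a single intravenous dose of 3 mg/kg. Apparent volume of distribution reported in […].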

[17] = Solubility measured at pH 7.4; format: physicochemical; conditions: buffer
[18] = biological target: Vasopressin V2 receptor (Rattus norvegicus, UniProt Q00788); assay: Evaluated for binding affinity towards vasopressin V2 receptor in rat; method in brief: as §2
Vasopressin V2 receptor (Rattus norvegicus, UniProt Q00788), sequence (Q00788 whole entry): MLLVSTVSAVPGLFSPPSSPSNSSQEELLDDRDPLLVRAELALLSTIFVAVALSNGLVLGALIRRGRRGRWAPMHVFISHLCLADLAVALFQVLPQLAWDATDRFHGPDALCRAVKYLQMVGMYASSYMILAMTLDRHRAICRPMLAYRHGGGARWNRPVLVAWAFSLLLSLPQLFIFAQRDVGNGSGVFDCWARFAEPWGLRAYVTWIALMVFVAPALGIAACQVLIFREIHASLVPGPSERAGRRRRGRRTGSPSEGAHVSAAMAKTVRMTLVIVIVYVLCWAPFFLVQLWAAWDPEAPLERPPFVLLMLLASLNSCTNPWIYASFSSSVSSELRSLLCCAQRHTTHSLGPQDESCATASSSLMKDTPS

[19] = Area under the curve was evaluated at an intravenous dose of 3 mg/kg; format: ADME, organism-based; set-up: dose 3 mg/kg, route intravenous; conditions: rat, in vivo
[20] = Bioavailability was evaluated in rats at an oral dose of 30 mg/kg; format: ADME, organism-based; conditions: rat, in vivo; method in brief: as §3
[21] = Time to reach maximum plasma concentration was evaluated at an oral dose of 30 mg/kg; format: ADME, organism-based; set-up: dose 30 mg/kg, route oral; conditions: rat; method in brief: as §3
[22] = biological target: T3, Vasopressin V1a receptor; assay: Evaluated for binding affinity towards vasopressin V1a receptor in rat; method in brief: as §2

T1 sequence (P37288 whole entry): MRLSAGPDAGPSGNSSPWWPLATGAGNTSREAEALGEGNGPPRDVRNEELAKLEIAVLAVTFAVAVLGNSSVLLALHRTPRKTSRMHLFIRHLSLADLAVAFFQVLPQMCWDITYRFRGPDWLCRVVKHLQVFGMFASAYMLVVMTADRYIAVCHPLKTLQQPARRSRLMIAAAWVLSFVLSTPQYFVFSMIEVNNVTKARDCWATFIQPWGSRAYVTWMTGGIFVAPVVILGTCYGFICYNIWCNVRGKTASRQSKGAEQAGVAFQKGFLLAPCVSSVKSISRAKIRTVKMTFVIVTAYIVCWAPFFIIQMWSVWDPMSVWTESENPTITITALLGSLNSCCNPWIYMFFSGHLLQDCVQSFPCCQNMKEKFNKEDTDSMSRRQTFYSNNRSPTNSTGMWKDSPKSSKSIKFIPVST

Row | IC50 [1] [nM] | IC50 [2] [nM] | IC50 [3] [nM] | IC50 [4] [nM] | Compound | further results
1 | 48 | 48 | 39 | 10 | Cc1ccc(F)cc1C(=O)Nc1ccc(C(=O)N2CCC3(C=C(C(=O)NCCN4CCCCC4)CC3)Cc3ccccc32)cc1 (stereo not drawn) | IC50 [5]: 16 nM; IC50 [6]: 71 nM
2 | 4 | 31 |  |  | Cc1ccc(F)cc1C(=O)Nc1ccc(C(=O)N2CCC3(C=C(C(=O)NCCCN(C)C)CC3)Cc3ccccc32)cc1 (stereo not drawn) | 
3 |  | > 1000 | > 1000 |  | CN(C)CCNC(=O)C1=CC2(CC1)CCN(C(=O)c1ccc(NC(=O)c3ccccc3F)cc1)c1ccccc1C2 (stereo not drawn) | 
4 | 78 | 646 | 341 | 4 | CN(C)CCNC(=O)C1=C[C@@]2(CC1)CCN(C(=O)c1ccc(NC(=O)c3ccccc3F)cc1)c1ccccc1C2 (single isomer, unassigned) | solubility [7]: 320 µg/mL (≈ 577 µM); IC50 [8]: 433 nM; logP [9]: 2.45; half-life [10]: 4.35 h; AUC [11]: 7.04 µM·h; Cmax [12]: 1800 nM; half-life [13]: 4.15 h; half-life at 5 µM [14]: 0.717 h; Cmax [15]: 1100 nM; Vd [16]: 6.67 L/kg; solubility [17]: 70 µg/mL (≈ 126 µM); IC50 [18]: 444 nM; AUC [19]: 1.68 µM·h; bioavailability [20]: 42%; Tmax [21]: 4.67 h
5 | 29 | 48 | 39 | 19 | Cc1ccc(F)cc1C(=O)Nc1ccc(C(=O)N2CCC3(C=C(C(=O)NCCN4CCCC4)CC3)Cc3ccccc32)cc1 (stereo not drawn) | 
6 | 65 | 105 | 20 |  | Cc1ccc(F)cc1C(=O)Nc1ccc(C(=O)N2CCC3(C=C(C(=O)NCCN(C)C)CC3)Cc3ccccc32)cc1 (stereo not drawn) | 
7 | 135 | 440 | 10 | 7 | COC(=O)CNC(=O)C1=CC2(CC1)CCN(C(=O)c1ccc(NC(=O)c3cc(F)ccc3C)cc1)c1ccccc1C2 (stereo not drawn) | 
8 |  | 100 |  |  | CN(C)CCNC(=O)C1=CC2(CC1)CCN(C(=O)c1ccc(NC(=O)c3ccccc3-c3ccccc3)cc1)c1ccccc1C2 (stereo not drawn) | 

Continued, compound first:

Row | Compound | IC50 [1] [nM] | IC50 [2] [nM] | IC50 [3] [nM] | IC50 [4] [nM] | further results
9 | O=C(O)CNC(=O)C1=CC2(CC1)CCN(C(=O)c1ccc(NC(=O)c3ccccc3-c3ccccc3)cc1)c1ccccc1C2 (stereo not drawn) | 78 | 350 | 18 | 24 | 
10 | CN(C)CCCNC(=O)C1=CC2(CC1)CCN(C(=O)c1ccc(NC(=O)c3ccccc3-c3ccccc3)cc1)c1ccccc1C2 (stereo not drawn) | 29 | 20 | 16 | 5 | 
11 | O=C(NCCN1CCCC1)C1=CC2(CC1)CCN(C(=O)c1ccc(NC(=O)c3ccccc3F)cc1)c1ccccc1C2 (stereo not drawn) | 155 | > 1000 | > 1000 | 8 | 
12 | O=C(NCCO)C1=CC2(CC1)CCN(C(=O)c1ccc(NC(=O)c3ccccc3-c3ccccc3)cc1)c1ccccc1C2 (stereo not drawn) |  | 170 |  |  | 
13 | O=C(NCCN1CCOCC1)C1=CC2(CC1)CCN(C(=O)c1ccc(NC(=O)c3ccccc3F)cc1)c1ccccc1C2 (stereo not drawn) |  |  | > 1000 | 4 | 
14 | O=C(NCCN1CCCCC1)C1=CC2(CC1)CCN(C(=O)c1ccc(NC(=O)c3ccccc3F)cc1)c1ccccc1C2 (stereo not drawn) |  | > 1000 | > 1000 |  | 
15 | O=C(NCCO)C1=CC2(CC1)CCN(C(=O)c1ccc(NC(=O)c3ccccc3F)cc1)c1ccccc1C2 (stereo not drawn) |  | > 1000 | > 1000 |  | 
16 | CN(C)CCNC(=O)C1=C[C@]2(CC1)CCN(C(=O)c1ccc(NC(=O)c3ccccc3-c3ccccc3)cc1)c1ccccc1C2 | 45 | 36 | 8 | 2 | solubility [7]: 160 µg/mL (≈ 261 µM); logP [9]: 3.63; half-life [10]: 1.68 h; AUC [11]: 4.57 µM·h; Cmax [12]: 2660 nM; half-life [13]: 6.47 h; half-life at 5 µM [14]: 1.08 h; Cmax [15]: 790 nM; Vd [16]: 6.84 L/kg; solubility [17]: 40 µg/mL (≈ 65.3 µM); IC50 [22]: 33 nM; AUC [19]: 2.06 µM·h; bioavailability [20]: 22%; Tmax [21]: 4 h
